This passage reports zone of inhibition and inhibition zone (IZ) results from ChEMBL document CHEMBL1177778, “One-pot multicomponent synthesis and anti-microbial evaluation of 2'-(indol-3-yl)-2-oxospiro(indoline-3,4'-pyran) derivatives” (2010).

Holding throughout (assay type): functional
Details in all cases: for zone of inhibition at 100 µg/mL: read-out: DIZ

The test system of one test is Staphylococcus aureus. As to the kind of experiment: Antimicrobial activity against Staphylococcus aureus at 100 ug/ml after 24 to 48 hrs by disk diffusion method. The method, boiled down: (§1)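 Disc diffusion (cup plate) screen. Organism suspensions were applied to plates and incubated at 36 °C for 24–48 h in a sufficiently humid chamber, after which the zone of inhibition was read. Compounds were dissolved in DMSO as a stock solution and serially diluted to test solutions of 25, 50, 75, 100 and 150 µg/ml.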

The subject of the next test is Bacillus subtilis. Briefly: Antimicrobial activity against Bacillus subtilis at 100 ug/ml after 24 to 48 hrs by disk diffusion method. Put shortly:
as §1

Test [1] relates to Staphylococcus epidermidis. Briefly: Antimicrobial activity against Staphylococcus epidermidis at 100 ug/ml after 24 to 48 hrs by disk diffusion method. Put shortly: as §1
The test system of another test is Aspergillus niger. Briefly: Antimicrobial activity against Aspergillus niger at 100 ug/ml after 24 to 48 hrs by disk diffusion method. The method, boiled down:
as §1

For the molecule `Cn1cc(C2=C(C#N)[C@@]3(C(=O)c4cccc5cccc3c45)C(C#N)=C(N)O2)c2ccccc21`, the zone of inhibition at 100 µg/mL in the test with Staphylococcus aureus worked out at 39 mm; with Bacillus subtilis, 36 mm; in test [1] it was 38 mm; with Aspergillus niger, 28 mm.

For the molecule `C#CCN1C(=O)[C@]2(C(C#N)=C(N)OC(c3c[nH]c4ccccc34)=C2C#N)c2ccccc21`, the zone of inhibition at 100 µg/mL in the test on Staphylococcus aureus worked out at 18 mm; with Bacillus subtilis, 20 mm; in test [1], 19 mm; in the test with Aspergillus niger it was 25 mm.

With `CCOC(=O)CN1C(=O)[C@]2(C(C#N)=C(N)OC(c3c[nH]c4ccccc34)=C2C#N)c2ccccc21`, the zone of inhibition at 100 µg/mL is 24 mm in the test with Staphylococcus aureus, 26 mm with Bacillus subtilis, 25 mm in test [1] and 25 mm with Aspergillus niger.

Regarding `CCOC(=O)C1=C(N)OC(c2c[nH]c3ccccc23)=C(C#N)[C@@]12C(=O)N(C)c1ccccc12`, the zone of inhibition at 100 µg/mL in the test with Staphylococcus aureus is 18 mm; with Bacillus subtilis it was 13 mm; in test [1], 14 mm; in the test on Aspergillus niger, 23 mm.

As for `C=CCN1C(=O)[C@@]2(C(C#N)=C(c3c[nH]c4ccccc34)OC(N)=C2C(=O)OCC)c2ccccc21`, the zone of inhibition at 100 µg/mL in the test with Staphylococcus aureus is 18 mm; with Bacillus subtilis, 14 mm; in test [1], 13 mm; in the test on Aspergillus niger it was 21 mm.

Consider `CCOC(=O)C1=C(N)OC(c2c[nH]c3ccccc23)=C(C#N)[C@@]12C(=O)c1cccc3cccc2c13`, for which the zone of inhibition at 100 µg/mL amounted to 20 mm in the test on Staphylococcus aureus, 17 mm in the test with Bacillus subtilis, 18 mm in test [1] and 27 mm in the test on Aspergillus niger.

Turning to `CCOC(=O)C1=C(N)OC(c2c[nH]c3ccccc23)=C(C#N)[C@@]12C(=O)Nc1ccccc12`, the zone of inhibition at 100 µg/mL in the test with Staphylococcus aureus was 18 mm; in the test with Bacillus subtilis, 19 mm; in test [1] it was 18 mm; with Aspergillus niger it was 23 mm.

On to `CCOC(=O)CN1C(=O)[C@@]2(C(C#N)=C(c3c[nH]c4ccccc34)OC(N)=C2C(=O)OCC)c2ccccc21`, for which the zone of inhibition at 100 µg/mL in the test on Staphylococcus aureus was determined as 14 mm; with Bacillus subtilis it was 12 mm; in test [1], 10 mm; in the test on Aspergillus niger it was 21 mm.

Turning to GENTAMICIN SULFATE, the inhibition zone (IZ) in the test with Staphylococcus aureus is 26 mm; in the test with Bacillus subtilis, 30 mm; in test [1], 28 mm; in the test with Aspergillus niger, 28 mm.

On to `CCOC(=O)C1=C(N)OC(c2c[nH]c3ccccc23)=C(C#N)[C@@]12C(=O)N(Cc1ccccc1)c1ccccc12`, for which the zone of inhibition at 100 µg/mL in the test with Staphylococcus aureus is 16 mm; in the test with Bacillus subtilis it was 14 mm; in test [1], 15 mm; in the test with Aspergillus niger it was 24 mm.

With `CCOC(=O)C1=C(N)OC(c2cn(C)c3ccccc23)=C(C#N)[C@@]12C(=O)c1cccc3cccc2c13`, the zone of inhibition at 100 µg/mL in the test with Staphylococcus aureus was 19 mm; in the test with Bacillus subtilis, 18 mm; in test [1], 18 mm; with Aspergillus niger it was 22 mm.

In the test on Aspergillus niger, NYSTATIN came in with an inhibition zone (IZ) of 28 mm.

Turning to `CCOC(=O)C1=C(N)OC(c2c(C)[nH]c3ccccc23)=C(C#N)[C@@]12C(=O)c1cccc3cccc2c13`, the zone of inhibition at 100 µg/mL with Staphylococcus aureus is 20 mm; in the test on Bacillus subtilis, 18 mm; in test [1], 16 mm; in the test on Aspergillus niger, 26 mm.

Take `CCCCN1C(=O)[C@@]2(C(C#N)=C(c3c[nH]c4ccccc34)OC(N)=C2C(=O)OCC)c2ccccc21`: the zone of inhibition at 100 µg/mL in the test on Staphylococcus aureus stood at 16 mm; in the test on Bacillus subtilis, 17 mm; in test [1] it was 14 mm; with Aspergillus niger, 27 mm.

Consider `N#CC1=C(N)OC(c2c[nH]c3ccccc23)=C(C#N)[C@@]12C(=O)N(Cc1ccccc1)c1ccccc12`, for which the zone of inhibition at 100 µg/mL with Staphylococcus aureus was 29 mm; in the test with Bacillus subtilis, 30 mm; in test [1] it was 31 mm; in the test with Aspergillus niger it was 24 mm.

Consider `N#CC1=C(N)OC(c2c[nH]c3ccccc23)=C(C#N)[C@@]12C(=O)c1cccc3cccc2c13`, for which the zone of inhibition at 100 µg/mL came to 38 mm with Staphylococcus aureus, 40 mm in the test with Bacillus subtilis, 39 mm in test [1] and 29 mm in the test on Aspergillus niger.

Regarding `O=C(N[C@H](CO)[C@H](O)c1ccc([N+](=O)[O-])cc1)C(Cl)Cl` [CHLORAMPHENICOL], the zone of inhibition at 100 µg/mL with Staphylococcus aureus turned out to be 29 mm; with Bacillus subtilis, 32 mm; in test [1], 31 mm; with Aspergillus niger, 25 mm.

For `CN1C(=O)[C@]2(C(C#N)=C(N)OC(c3c[nH]c4ccccc34)=C2C#N)c2ccccc21`, the zone of inhibition at 100 µg/mL in the test on Staphylococcus aureus was found to be 27 mm; in the test on Bacillus subtilis, 26 mm; in test [1], 28 mm; with Aspergillus niger it was 27 mm.

As for `Cc1[nH]c2ccccc2c1C1=C(C#N)[C@@]2(C(=O)c3cccc4cccc2c34)C(C#N)=C(N)O1`, the zone of inhibition at 100 µg/mL with Staphylococcus aureus came out at 20 mm; in the test with Bacillus subtilis it was 19 mm; in test [1], 16 mm; with Aspergillus niger, 26 mm.

Take `C#CCN1C(=O)[C@@]2(C(C#N)=C(c3c[nH]c4ccccc34)OC(N)=C2C(=O)OCC)c2ccccc21`: the zone of inhibition at 100 µg/mL with Staphylococcus aureus worked out at 16 mm; in the test with Bacillus subtilis, 17 mm; in test [1], 16 mm; in the test on Aspergillus niger it was 25 mm.

`N#CC1=C(N)OC(c2c[nH]c3ccccc23)=C(C#N)[C@@]12C(=O)Nc1ccccc12`: the zone of inhibition at 100 µg/mL came to 29 mm in the test with Staphylococcus aureus, 28 mm with Bacillus subtilis, 30 mm in test [1] and 28 mm in the test with Aspergillus niger.
